This is a sample that favours compounds with a hit; in the whole collection about 6.4% have one here.
EBV gp42 inh: Epstein-Barr virus gp42 inhibitors, primary screen, biochemical, uHTS, fluorescence polarization. Glycoprotein 42 (Epstein-Barr virus (strain AG876)), Q1HVG2. Fluorescence polarization binding assay, mP read-out. inhibition, % (tested at 21.74 µM). hit rate 0.42% among 220,000. AID 1085, 2008; in the data active = inhibition above about 50%
Target sequence (Q1HVG2 whole entry, looked up): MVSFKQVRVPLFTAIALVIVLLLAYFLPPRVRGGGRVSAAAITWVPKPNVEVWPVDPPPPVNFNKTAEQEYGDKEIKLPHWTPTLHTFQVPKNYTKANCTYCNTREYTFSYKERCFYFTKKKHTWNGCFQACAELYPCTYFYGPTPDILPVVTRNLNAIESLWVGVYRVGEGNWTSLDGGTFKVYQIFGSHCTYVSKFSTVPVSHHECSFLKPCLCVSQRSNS
GRIN3A LBD mod: binders of NR3A ligand-binding domain, primary screen, biophysical, differential scanning fluorimetry, uHTS; Glutamate receptor ionotropic, NMDA 3A (GRIN3A) ligand-binding domain; NR3A LBD differential scanning fluorimetry, Tm shift; 0% = protein alone, 100% = glycine-bound protein; Tm shift relative to glycine control, % at 25 µM; hit rate 2.5% among 340,000; AID 1259313, 2017;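 active = melting temperature shift of at least 10% of the positive control shift, at one fixed dose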
WT yeast gro inh: growth inhibition of WT strain, primary screen, mitochondrial fusion inhibitor project, WT and mutant strains, chemical genetic. mitochondrial fusion phenotypic screen. hit rate 2.1% among 190,000. AID 1362, 2008. inhibition, % at 10 µM; in the data active = inhibition above about 58%; tested in S. cerevisiae
Tb MetRS inh: T. brucei MetRS inhibitors, primary screen, biochemical, luminescence; methionyl-tRNA synthetase (Trypanosoma brucei brucei); purified T. brucei MetRS, ATP depletion, Kinase-Glo luminescence; inhibition, % at 11.9 µM; hit rate 0.4% among 360,000;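 active = inhibition above a per-plate cutoff of the control wells' mean inhibition plus 3 SD, cut at about 5.5% in these data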;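 also: 0% = DMSO wells median and 100% = median of wells with control inhibitor compound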
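Material: parasite MetRS enzyme / Replication: singlicate, one well per compound / Signal: luminescence of leftover ATP / Schedule: 2 h aminoacylation at 25 °C after 15 min preincubation / Medium: HEPES-MgCl2-KCl buffer plus DTT, spermine, BSA, pyrophosphatase / Doses: 11.9 µM single point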
CHOP inh: inhibitors of CHOP promoter induction, primary screen, cell-based, unfolded protein response, luciferase reporter; CHO-K1 CHOP-promoter luciferase, tunicamycin-induced, 15-18 h; inhibition, % at 10 µM; hit rate 3.8% among 220,000; AID 2732, 2010;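 active = compounds that reduced the stress-induced luciferase reporter signal by more than about 70% of percent inhibition, limit read from the data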;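 also: 0% = tunicamycin plus vehicle and 100% = wells without tunicamycin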
MPTP inh: mitochondrial permeability transition pore inhibitors, primary screen, biochemical, isolated mouse mitochondria, absorbance; inhibition, % at 10 µM; hit rate 1.4% among 360,000; Ca2+ swelling absorbance, 30 min;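 active = inhibition of 50% or more, scaled per plate between neutral and stimulator controls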;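 also: 0% = DMSO wells given calcium and 100% = 1 mM EGTA wells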
Rh123 counter: fluorescence retest of MPTP screen hits in isolated mitochondria, single concentration | membrane potential, Rhodamine 123 fluorescence | shares compounds with MPTP inh | hit rate 78% among 5,000 | AID 624504, 2012 | inhibition, % at 10 µM; in the data active = inhibition above about 22%;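 also: 0% = DMSO vehicle and 100% = positive control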
Tb MetRS conf: T. brucei MetRS inhibitors, confirmation, biochemical, luminescence | shares compounds with Tb MetRS inh | T. brucei MetRS enzyme, luminescence (ATP depletion) | inhibition, % at 11.9 µM | hit rate 93% among 1,400 | AID 624412, 2012; in the data active = inhibition above about 7%
Jurkat cytotox: Jurkat T cell cytotoxicity, cytotoxicity control for T. brucei MetRS inhibitor project, luminescence, high throughput; shares compounds with Tb MetRS inh; Jurkat cells viability, ATP luminescence; inhibition, % at 8.3 µM; hit rate 12% among 1,400; AID 624413, 2012; in the data active = inhibition above about 15%;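 also: 0% = vehicle and 100% = reference inhibitor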
TbMetRS FP orth: T. brucei MetRS inhibitors, orthogonal assay for T. brucei MetRS inhibitor project, biochemical, fluorescence polarization; hit rate 44% among 1,400; inhibition, % at 11.9 µM; purified T. brucei MetRS; shares compounds with Tb MetRS inh; in the data active = inhibition above about 17%;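 also: 0% = vehicle wells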
Starred values were filed as active, the others as inactive; / = no result given.

SMILES	EBV gp42 inh	GRIN3A LBD mod	WT yeast gro inh	Tb MetRS inh	CHOP inh	MPTP inh	Tb MetRS conf	Jurkat cytotox	TbMetRS FP orth	others
O=C(Nc1nc2ccccc2[nH]1)c1ccccc1O	/	2	/	0	/	1	/	/	/
O=C(NCCc1ccc(Cl)cc1)Nc1ccc(Cl)cc1	-1	20*	/	71*	-12	78*	69*	4	55*	Rh123 counter=98*
COc1cc(C(=O)NCC(=O)N/N=C/c2ccc(-c3cccc([N+](=O)[O-])c3)o2)cc(OC)c1OC	/	-1	/	0	/	0	/	/	/
Cc1ccc(CS(=O)(=O)c2nc3c(c(N(C)C)n2)CCCC3)cc1	3	-1	3	0	17	-1	/	/	/
COc1ccc(S(=O)(=O)N2CCN(C(=O)CC3CC4CCC3C4)CC2)cc1 (stereo not drawn)	/	2	/	0	/	-2	/	/	/
O=C(NCc1ccncc1)Nc1ccc(Cc2ccc(NC(=O)NCc3ccncc3)cc2)cc1	/	/	/	0	/	-1	/	/	/
COC(=O)CC1C(=O)NCCN1C(=O)CSc1nnc(Nc2ccc(OC)cc2)s1 (stereo not drawn)	-24	0	6	0	19	0	/	/	/
Cc1ccc2[nH]c3c(N4CCN(Cc5ccccc5)CC4)ncnc3c2c1	2	-9	25	8.1*	61	85*	18*	15*	4	Rh123 counter=68*
COC(=O)CSc1nc(C)c(C(C)=O)cc1C#N	1	-8	-5	0	14	1	/	/	/
COc1ccc(CSCCNC(=S)Nc2ccccc2)cc1Cl	11	5	77*	28*	29	78*	41*	1	22*	Rh123 counter=90*
CC(=O)Nc1ccc(CN(C)c2c(C)nc3ccc(C(=O)NCCCn4ccnc4)cn23)cc1	/	/	/	0	/	0	/	/	/
CCOC(=O)c1nc2sc3c(c2c(=O)[nH]1)CCC(C)C3 (stereo not drawn)	-23	1	/	0	54	1	/	/	/
Clc1ccc(OCc2nnc(SCc3nc4ccccc4[nH]3)n2Cc2ccco2)cc1	-8	-3	13	11*	81*	62*	84*	21*	66*	Rh123 counter=35*
c1ccc2c(c1)CCN(c1ncnc3c1[nH]c1ccccc13)C2	16	-5	72*	13*	71*	99*	9.1*	46*	10	Rh123 counter=101*
Cc1nn(CCCC(=O)Nc2cc(Oc3ccc(F)cc3)cc([N+](=O)[O-])c2)c(C)c1[N+](=O)[O-]	-8	1	25	0	67	38	/	/	/
C#CCOCCOCCOCCNc1nc(N2CCN(C(=O)Cn3cc(CCCCN)nn3)CC2)nc(N2CCN(C(=O)[C@H](Cc3ccc(O)cc3)n3cc(CCO)nn3)CC2)n1	/	2	/	0	/	-3	/	/	/
COc1ccc(/C=C2/SC(=S)N(CCCC(=O)Nc3ccc(O)cc3)C2=O)cc1OC	/	7	/	0	/	0	/	/	/
O=C(O)c1cccc(-n2c(O)c(C=C3N=c4ccccc4=N3)sc2=S)c1	-16	-3	/	18*	2	3	41*	-3	14
Clc1ccc(OCCCCCN2CCCC2)c(Br)c1	-14	-4	32	6.2*	27	-5	13*	13	4
Cc1ccc(O)c(C(=O)c2cc(C#N)c(=O)n(-c3nccs3)c2)c1	46	2	12	-1	22	18	/	/	/
CCOC(=O)N1CCN(C(=O)c2cnn3c(C(F)(F)F)cc(-c4cccs4)nc23)CC1	-8	1	-23	0	6	2	/	/	/
Cn1c(=O)c(C(=O)COC(=O)c2cc(C(F)(F)F)nc3ccccc23)c(N)n(Cc2ccccc2)c1=O	-30	/	35	/	21	/	/	/	/
O=C(Nc1cccnc1)c1ccc(COc2cc(Cl)ccc2Cl)o1	10	-6	8	6.8*	20	0	15*	8	18*
Nc1ncnc2nc(SCC(=O)Nc3cccc(C(F)(F)F)c3)[nH]c12	/	-20	/	33*	/	1	57*	-3	28*
COCCNc1ncnc2c1[nH]c1ccccc12	-20	1	/	59*	4	9	77*	11	42*
SMILES	EBV gp42 inh	GRIN3A LBD mod	WT yeast gro inh	Tb MetRS inh	CHOP inh	MPTP inh	Tb MetRS conf	Jurkat cytotox	TbMetRS FP orth	others
CN(C)Cc1c(C(=O)N/N=C/c2ccc(OCc3c(F)cccc3Cl)cc2)nnn1-c1nonc1N	/	-2	/	0	/	-2	/	/	/
O=C(c1ccc(N2CCCCC2)c([N+](=O)[O-])c1)N(c1ccccn1)c1ccccn1	-6	0	10	0	16	-1	/	/	/
COc1ccccc1NC(=O)CN1CCC(n2nnc3cc(F)ccc32)CC1	-1	0	44	0	33	0	/	/	/
CCCCC(CC)C(=O)NCCc1ccc(S(N)(=O)=O)cc1 (stereo not drawn)	-6	3	12	0	9	0	/	/	/
O=S(=O)(c1ccccc1)c1nc(Nc2cccc(O)c2)sc1Cl	3	11*	-3	10*	26	54*	20*	18*	6	Rh123 counter=39*
CCN(C(=O)Cn1c(=O)n2nc(CCn3nc(C)cc3C)nc2c2ccccc21)c1cccc(C)c1	-10	2	-19	-1	9	-1	/	/	/
COC(=O)[C@@H](NC(=O)CCc1nnc(-c2ccsc2)o1)C(C)C	-22	-1	-13	0	-1	0	/	/	/
Cc1cc(=O)c2cc(Br)ccc2[nH]1	-10	0	-9	6.0*	-19	0	7.5*	7	8
O=C(CSc1nc2ccc(Cl)cc2[nH]1)NCCc1ccc(Cl)cc1	-2	2	-17	63*	62	69*	72*	5	41*	Rh123 counter=60*
Oc1c(Cl)cc(Cl)cc1CNc1nc2ccccc2[nH]1	/	10*	/	93*	/	72*	108*	0	102*	Rh123 counter=77*
O=C(NCc1nc2ccccc2[nH]1)C1=C[C@H](c2ccccc2)C[C@H](OCCCCO)O1	-13	0	/	39*	20	0	74*	-5	45*
O=C(NNC(=O)c1cc(-c2cccnc2)nc2ccccc12)Nc1ccc(Cl)cc1	-14	26*	0	20*	25	86*	31*	-8	22*	Rh123 counter=86*
